The values that follow come from ChEMBL document CHEMBL1123190, “Synthesis and biological evaluation of cyclic analogues of 1-carnitine as potential agents in the treatment of myocardial ischemia” (J Med Chem, 1986).

Values joined by “and” are separate entries in the source; they are usually repeats but may differ in a detail not shown here. Identical values can stand only once.

The target of the first assay is T1, Mitochondrial carnitine/acylcarnitine carrier protein (Rattus norvegicus) (UniProt P97521).
T1 sequence (whole entry): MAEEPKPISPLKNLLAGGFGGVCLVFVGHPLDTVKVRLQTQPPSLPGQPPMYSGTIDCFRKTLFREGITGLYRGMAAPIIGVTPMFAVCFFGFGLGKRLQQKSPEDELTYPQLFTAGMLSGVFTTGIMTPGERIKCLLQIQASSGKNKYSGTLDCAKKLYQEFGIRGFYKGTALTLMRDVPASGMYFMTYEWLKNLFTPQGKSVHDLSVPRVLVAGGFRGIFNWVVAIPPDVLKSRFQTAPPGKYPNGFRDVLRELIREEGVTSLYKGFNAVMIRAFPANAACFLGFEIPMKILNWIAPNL
As to the kind of experiment: Affinity of compound towards the carnitine/acylcarnitine translocase was determined by monitoring the efflux of [14C]L-carnitine from isolated rat heart mitochondria. The procedure, abridged:
(§1)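 Isolated rat heart mitochondria (differential centrifugation) in 200 mM D-mannitol/50 mM Tris-HCl pH 7.4 with rotenone, oligomycin and antimycin A were loaded with l-carnitine plus [14C]-l-carnitine for 3 min at 28 °C, then washed. Compound at 3 or 50 mM, or water control, was added; efflux ran 1 min on ice and was quenched with mersalyl. Supernatant was scintillation-counted, and % efflux was calculated against control and total radioactivity. Mean of three.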
In the case of `O=C(O)C1CCCCN1` (stereo not given), the Experimental DPM was 4280. With `NCC(O)CC(=O)O` (stereo not given), the Experimental DPM came out at 4220. Still for that read-out and setting: under `C[N+]1(C)CCC[C@H]1C(=O)[O-]` stands 5570.

On to `CCCCCCCCCCCCCCCC(=O)OC(CN)CC(=O)O` (stereo not given), for which the Experimental DPM was 3470. Same read-out and setting: the result for `CCCCCCCCCCCCCCCC(=O)O[C@@H]1C[C@@H](C(=O)O)[N+](C)(C)C1` reads 5890 and 8870; that for `O=C(O)[C@@H]1CCCN1`, 5050. The same measure, in the same setting: the result for `O=C(O)[C@@H]1C[C@@H](O)CN1` reads 5350; that for `O=C(O)C1CCCNC1` (stereo not given), 4130.

Another assay deals with T1, Mitochondrial carnitine/acylcarnitine carrier protein (Rattus norvegicus). As to the kind of experiment: Affinity of compound towards the carnitine/acylcarnitine translocase was determined by monitoring the efflux of [14C]L-carnitine from isolated rat heart mitochondria at 3 mM conc. The procedure, abridged: as §1
`C[N+]1(C)C[C@H](O)C[C@H]1C(=O)O` displayed an Experimental DPM of 4930, a Total DPM of 12200 and a Trans of 3.16%. The matching figures for `C[N+]1(C)CCCC(C(=O)O)C1` (stereo not given): 4030, 10900 and 0%. As for `C[N+]1(C)CCC[C@H]1C(=O)[O-]`, the Total DPM stood at 12200 and the Trans was determined as 3.17%. The compound `C[N+]1(C)CCCCC1C(=O)O` (stereo not given) registered an Experimental DPM of 3850, a Total DPM of 10900 and a Trans of 0%. The matching figures for `C[N+](C)(C)[C@@H]1CCCC[C@H]1C(=O)O`: 4170, 10900 and 0%.

As for `C[N+](C)(C)CC(O)CC(=O)[O-]` (stereo not given), the Experimental DPM was found to be 11800, the Total DPM came out at 12200 and the Trans worked out at 94.2%.
